Test results as given in ChEMBL document CHEMBL1944564, “Discovery of a novel and potent class of F. tularensis enoyl-reductase (FabI) inhibitors by molecular shape and electrostatic matching” (J Med Chem, 2012).
≈ marks a conversion by molar mass, not a printed value.

Legend:
[1] = Inhibition of N-terminus His-tagged Francisella tularensis subsp. Tularensis Schu4 […] expressed in Escherichia coli […] cells assessed as conversion of crotonyl-CoA and NADH to butyryl-CoA and NAD+ preincubated for 30 mins by measured fluorescence analysis; parameters: species or system Francisella tularensis subsp. tularensis SCHU S4
Outline: (§1)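 Recombinant N-terminal His-tagged F. tularensis FabI, expressed in E. coli BL21(DE3) and purified by Ni-affinity and size exclusion to >98%, was used at 0.2 μM. Inhibitor in DMSO was preincubated 30 min, then 200 μM crotonyl-CoA was added. The rate of decrease in NADH fluorescence (ex 340/em 450 nm) gave % inhibition versus a DMSO control.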

Escherichia coli [2] = experiment: Antibacterial activity against Escherichia coli BW251113 after overnight incubation; type: functional
Outline: (§2)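 Broth microdilution in LB with 2-fold serial dilutions of compound and ciprofloxacin as control.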

Escherichia coli [3] = experiment: Antibacterial activity against Escherichia coli BW251113 harboring TolC deletion mutation after overnight incubation; type: functional
Francisella tularensis = experiment: Antibacterial activity against Francisella tularensis after overnight incubation; type: functional
Bacillus anthracis = experiment: Antibacterial activity against Bacillus anthracis after overnight incubation; type: functional
Yersinia pestis = experiment: Antibacterial activity against Yersinia pestis after overnight incubation; type: functional
Staphylococcus aureus [4] = experiment: Antibacterial activity against Staphylococcus aureus after overnight incubation; type: functional; outline: as §2
Staphylococcus aureus [5] = experiment: Antibacterial activity against methicillin-resistant Staphylococcus aureus after overnight incubation; type: functional; outline: as §2
DL21 (DE3) = experiment: Inhibition of N-terminus His-tagged Francisella tularensis subsp. Tularensis Schu4 […] expressed in Escherichia coli […] cells assessed as conversion of crotonyl-CoA and NADH to butyryl-CoA and NAD+ preincubated at 100 uM for 30 mins by fluorescence analysis; conditions: Francisella tularensis subsp. tularensis SCHU S4; outline: as §1

## Cc1cc2ncn(Cc3ccc(Cl)cc3)c2cc1C
[1]
  IC50: 0.3 µM
Escherichia coli [2]
  MIC: > 50 µg/mL
Escherichia coli [3]
  MIC: 12.5 µg/mL (≈ 46.2 µM)
Francisella tularensis
  MIC: 15.6 µg/mL (≈ 57.6 µM)
Bacillus anthracis
  MIC: > 50 µg/mL
Yersinia pestis
  MIC: > 50 µg/mL
Staphylococcus aureus [4]
  MIC: > 50 µg/mL

## Cc1ccc(Cn2cnc3ccccc32)cc1
[1]
  IC50: 90 µM

## Fc1ccc(Cn2cnc3ccccc32)cc1
[1]
  IC50: > 100 µM

## Clc1ccc(Cn2cnc3ccccc32)c(Cl)c1
[1]
  IC50: 22 µM

## Cc1cc2ncn(Cc3ccc(Cl)cc3Cl)c2cc1C
[1]
  IC50: 0.7 µM
Escherichia coli [2]
  MIC: > 200 µg/mL
Escherichia coli [3]
  MIC: 19 µg/mL (≈ 62.3 µM)
Francisella tularensis
  MIC: 4.3 µg/mL (≈ 14.1 µM)
Bacillus anthracis
  MIC: > 38 µg/mL
Yersinia pestis
  MIC: > 38 µg/mL
Staphylococcus aureus [4]
  MIC: 38 µg/mL (≈ 125 µM)
Staphylococcus aureus [5]
  MIC: 38 µg/mL (≈ 125 µM)

## Clc1ccc(Cn2cnc3ccccc32)cc1
[1]
  IC50: 27 µM
DL21 (DE3)
  inhibition: 70%

## Clc1cccc(Cn2cnc3ccccc32)c1
[1]
  IC50: 85 µM

## c1ccc(Cn2cnc3ccccc32)cc1
[1]
  IC50: > 100 µM

## Nc1ncc(Cc2ccc(Cl)cc2)s1
[1]
  IC50: 63 µM
DL21 (DE3)
  inhibition: 49%

## Brc1ccc(Cn2cnc3ccccc32)cc1
[1]
  IC50: 27.4 µM

## O=C(NC(=O)c1cc(-c2ccc(Cl)cc2)oc1C(F)(F)F)c1ccccc1O
DL21 (DE3)
  inhibition: 39%

## O=C(c1ccc(Cl)cc1)n1cnc2ccccc21
[1]
  IC50: > 100 µM

## Cc1nc2ccccc2n1Cc1ccc(Cl)c(Cl)c1
[1]
  IC50: 3.2 µM
Escherichia coli [2]
  MIC: 50 µg/mL (≈ 172 µM)
Escherichia coli [3]
  MIC: 25 µg/mL (≈ 85.9 µM)
Francisella tularensis
  MIC: 9.4 µg/mL (≈ 32.3 µM)
Bacillus anthracis
  MIC: 25 µg/mL (≈ 85.9 µM)
Yersinia pestis
  MIC: ≥ 50 µg/mL
Staphylococcus aureus [4]
  MIC: 50 µg/mL (≈ 172 µM)

## Cc1cc2ncn(C(=O)c3cccc(Cl)c3)c2cc1C
[1]
  IC50: > 100 µM

## Clc1ccc(Cn2cnc3ccccc32)cc1Cl
[1]
  IC50: 4.7 µM
Escherichia coli [2]
  MIC: > 200 µg/mL
Escherichia coli [3]
  MIC: 25 µg/mL (≈ 90.2 µM)
Francisella tularensis
  MIC: 17.2 µg/mL (≈ 62.1 µM)
Bacillus anthracis
  MIC: 50 µg/mL (≈ 180 µM)
Yersinia pestis
  MIC: 25 µg/mL (≈ 90.2 µM)
Staphylococcus aureus [4]
  MIC: 50 µg/mL (≈ 180 µM)
Staphylococcus aureus [5]
  MIC: 50 µg/mL (≈ 180 µM)

## Cc1cc2ncn(Cc3ccc(Cl)c(Cl)c3)c2cc1C
[1]
  IC50: 0.3 µM
Escherichia coli [2]
  MIC: > 200 µg/mL
Escherichia coli [3]
  MIC: 6.25 µg/mL (≈ 20.5 µM)
Francisella tularensis
  MIC: 7.8 µg/mL (≈ 25.6 µM)
Bacillus anthracis
  MIC: 9.4 µg/mL (≈ 30.8 µM)
Yersinia pestis
  MIC: ≥ 50 µg/mL
Staphylococcus aureus [4]
  MIC: 25 µg/mL (≈ 81.9 µM)
Staphylococcus aureus [5]
  MIC: 50 µg/mL (≈ 164 µM)

## Nc1nc2ccccc2n1Cc1ccc(Cl)cc1
[1]
  IC50: > 100 µM

## COc1ccc(Cn2cnc3ccccc32)cc1
[1]
  IC50: 38 µM
